The test system of one experiment is LNCaP. Put plainly: Stimulation of ERK phosphorylation in LNCaP cells at 10 uM after 30 min relative to PMA. The experiment is classed as cell-based. The conditions noted are these: Homo sapiens. The method in brief:
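LNCaP prostate cells in RPMI-1640 with 10% FBS are plated at about 60% confluency and treated 24 h later for 15 or 30 min. Cells are PBS-washed and lysed, and lysates go through 10% SDS-PAGE and immunoblotting with anti-phosphoERK. Phospho-ERK band intensity is expressed relative to 100 nM PMA (= 100%).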

Experiment [1] concerns the target Protein kinase C alpha type (Homo sapiens, UniProt P17252). The experiment is described as follows: Displacement of [3H]PDBu from PKCalpha. The method in brief: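 Competition with [3H]PDBu for binding to recombinant single isozyme PKC alpha in the presence of phosphatidylserine. ID50 is taken from a least-squares fit of a sigmoidal competition curve. Ki = ID50/(1 + L/Kd), where L is free [3H]PDBu at the ID50 and Kd is the [3H]PDBu dissociation constant. Mean ± standard error, three determinations.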

In experiment [2] the test system is U-937. The experiment is described as follows: Induction of attachment of U937 cells after 48 hrs. Format: functional, cell-based. Conditions: Homo sapiens; for EC50: U-937, 48 h. Put shortly:
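U937 monocytes in RPMI-1640 with 10% FBS are plated at 1 × 10⁵ cells/mL and exposed (final DMSO 0.1%) for 48 h. Non-attached cells and attached cells (after trypsinization) are counted on a Coulter counter. Attached cells are expressed as % of total cells. Mean ± SEM of three independent experiments.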

Experiment [3] can be described thus: Inhibition of cell proliferation in WEHI231 cell line after 48 hrs. Format: functional, cell-based. Conditions: Mus musculus, WEHI231, 48 h. The method in brief: (§1)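 WEHI-231 cells in DMEM with 10% FBS and 50 µM β-mercaptoethanol are plated at 1 × 10⁵ viable cells/mL and dosed 24 h later (final DMSO 0.1%) for 48 h. Cells are triturated to single-cell suspension and counted on a Coulter counter. Counts are given as % of the DMSO control. Mean ± SEM of three independent experiments.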

Experiment [4] relates to CHO. Put plainly: Translocation of PKCalpha from cytosol to membrane in CHO cells at 20 uM after 120 mins. Format: functional, cell-based. Conditions: Cricetulus griseus. The method in brief:
(§2)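 CHO cells in F12-K with 10% FBS are transfected with GFP-tagged PKC alpha or PKC delta. Live cells are imaged by confocal microscopy with 488 nm excitation, time-lapse every 30 s. Redistribution from cytosol to plasma and internal membranes is followed before and after ligand addition at 10 or 20 µM, over up to about 120 min. Three independent experiments.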

Experiment [5] concerns U-937. The experiment is described as follows: Reduction of PMA-induced attachment of U937 cells at 30 uM after 48 hrs. The experiment is classed as functional, cell-based. Conditions: Homo sapiens.
Experiment [6] deals with CHO. The experiment is described as follows: Translocation of PKC from cytosol to membrane in CHO cells. The experiment is classed as functional, cell-based. Conditions: Cricetulus griseus. The method in brief: as §2
Experiment [7] relates to CHO. The experiment is described as follows: Translocation of PKCdelta from cytosol to membrane in CHO cells. The experiment is classed as functional, cell-based. Conditions: Cricetulus griseus. Put shortly: as §2
Experiment [8] in a line: Stimulation of ERK phosphorylation in LNCaP cells after 30 min. The experiment is classed as functional, cell-based. The conditions noted are these: Homo sapiens, 0.5 h. The method in brief:
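LNCaP prostate cells in RPMI-1640 with 10% FBS, plated at about 60% confluency and treated 24 h later with a range of concentrations for 15 or 30 min. Cells were washed with PBS and total lysates run on 10% SDS-PAGE, blotted and probed with anti-phosphoERK. Band intensity was expressed relative to 100 nM PMA (= 100%). Approximate EC50 was read from the graph; mean ± SEM of three experiments.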

The nature of experiment [9]: Induction of IL6 secretion in WEHI231 cells at 30 uM after 6 hrs relative to 10 uM PMA. Format: functional, Mus musculus. The conditions noted are these: in the assay text read “10 nM PMA” for “10 uM PMA”. Put shortly:
(§3)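 WEHI-231 cells are grown in DMEM with 10% FBS and 50 µM β-mercaptoethanol. They are plated at 1 × 10⁵ viable cells/mL and dosed 24 h later (final DMSO 0.1%) for 6 or 24 h. IL-6 in the supernatant is measured by ELISA, one measurement per experiment. It is expressed as % of IL-6 induced by 10 nM PMA at 6 h.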

Experiment [10] has as its system CHO. The experiment is described as follows: Translocation of PKCalpha from cytosol to membrane in CHO cells. The experiment is classed as functional, cell-based. The conditions noted are these: Cricetulus griseus. Put shortly:
as §2

Experiment [11] in a line: Induction of IL6 secretion in WEHI231 cells at 30 uM after 24 hrs relative to 10 uM PMA. The conditions noted are these: in the assay text read “10 nM PMA” for “10 uM PMA”. The experiment is classed as functional, Mus musculus. Put shortly:
as §3

Experiment [12] in a line: Inhibition of cell proliferation in WEHI231 cell line at 10 uM after 48 hrs. The experiment is classed as functional. Conditions: Mus musculus, WEHI231, 48 h. The method in brief:
as §1

The source made the active and inactive calls. No cut-off for these calls is given here.

As to `COC(=O)CCCCCCCCCCCCCCCOc1ccc(C#Cc2ccc(C#Cc3ccc(C(=O)OCC4(CO)CC(=C(C)C)C(=O)O4)cc3)cc2)cc1` (centres undefined), the outcome in the experiment on LNCaP was Active. The Ki in [1] came to 52.7 nM. The EC50 in the experiment with U-937 [2] came out at 1000 nM; in experiment [3], 3000 nM.

Consider `CC(C)=C1CC(CO)(COC(=O)c2ccc(C#Cc3ccc(C#Cc4ccc(OCCOCCOCCN(CC(=O)OC(C)(C)C)CC(=O)OC(C)(C)C)cc4)cc3)cc2)OC1=O` (centres undefined), for which, in experiment [1], the inhibition constant (Ki) worked out at 111 nM. This lies in the sub-micromolar range.

Regarding `C#Cc1ccc(C#Cc2ccc(C#Cc3ccc(C(=O)OCC4(CO)CC(=C(C)C)C(=O)O4)cc3)cc2)cc1` (centres undefined), the Ki in experiment [1] was found to be 11.6 nM. The outcome with CHO [4] and in the experiment with U-937 [5] was Active. Besides, the EC50 was 250 nM with U-937 [2] and 400 nM in [3].

As for `CC(C)=C1CC(CO)(COC(=O)c2ccc(C#Cc3ccc(C#Cc4ccc(OCCOCCOCCOC(=O)N(CC(=O)O)CC(=O)O)cc4)cc3)cc2)OC1=O` (centres undefined), the result in the experiment with CHO [6] was Active. In experiment [1], this compound displayed a Ki of 1390 nM.

`CCCCCCCCCC(=O)OCC1(CO)CC(=C(C)C)C(=O)O1` (centres undefined): the result in the experiment with CHO [7] and in the experiment on CHO [10] was Active. Also, the concentration for a half-maximal effect (EC50) in experiment [8] came to 3000 nM. The compound also had a Ki in experiment [1] of 15.9 nM. In the experiment on U-937 [2], the result was inactive. Moreover, the Activity amounted to 80% in [9] and 25% in [11].

For the compound `CC(C)=C1CC(CO)(COC(=O)c2ccc(C#Cc3ccc(C#Cc4ccc(OCCOCCOCCOC(=O)N(CC(=O)OC(C)(C)C)CC(=O)OC(C)(C)C)cc4)cc3)cc2)OC1=O` (centres undefined), 10 µM produced 35% inhibition in experiment [12]. The Ki in [1] worked out at 18.3 nM. Moreover, the outcome in the experiment with U-937 [2] was Active.

As to `CCCCCCCCCCCCCC(=O)O[C@@H]1[C@@H](C)[C@@]2(O)[C@@H](C=C(CO)C[C@]3(O)C(=O)C(C)=C[C@@H]23)[C@@H]2C(C)(C)[C@]12OC(C)=O` [PHORBOL MYRISTATE ACETATE], the EC50 stood at 0.45 nM in the experiment on U-937 [2] and 0.85 nM in [3].

With `COC(=O)COc1ccc(C#Cc2ccc(C#Cc3ccc(C#Cc4ccc(C(=O)OCC5(CO)CC(=C(C)C)C(=O)O5)cc4)cc3)cc2)cc1` (centres undefined), the Ki in experiment [1] was determined as 127 nM.

The compound `COc1ccc(C#Cc2ccc(C#Cc3ccc(C(=O)OCC4(CO)CC(=C(C)C)C(=O)O4)cc3)cc2)cc1` (centres undefined) had an inhibition constant (Ki) in experiment [1] of 5.88 nM. Besides, the EC50 in the experiment on U-937 [2] stood at 260 nM; in experiment [3] it was 430 nM.

For the compound `COC(=O)COc1ccc(C#Cc2ccc(C#Cc3ccc(C(=O)OCC4(CO)CC(=C(C)C)C(=O)O4)cc3)cc2)cc1` (centres undefined), in experiment [1], the Ki stood at 15.8 nM.

As for `C#Cc1ccc(C#Cc2ccc(C(=O)OCC3(CO)CC(=C(C)C)C(=O)O3)cc2)cc1` (centres undefined), the outcome in the experiment with CHO [7] and in the experiment with CHO [10] was Active. For the same compound, the concentration giving a half-maximal response (EC50) in experiment [8] was 400 nM; in experiment [3], 3000 nM. In experiment [1], this compound displayed a Ki of 5.23 nM.

The record behind these values is ChEMBL document CHEMBL1142858, “Conformationally constrained analogues of diacylglycerol (DAG). 27. Modulation of membrane translocation of protein kinase C (PKC) isozymes alpha and delta by diacylglycerol lactones (DAG-lactones) containing rigid-rod acyl groups” (J Med Chem, 2007).
